{
  "source": "ChEMBL document CHEMBL2062496",
  "about": "“Identification of a sirtuin 3 inhibitor that displays selectivity over sirtuin 1 and 2” (Eur J Med Chem, 2012)",
  "key": {"[1]": {"biological_target": "T1, NAD-dependent protein deacetylase sirtuin-2 (Homo sapiens) (UniProt Q8IXJ6)", "T1 sequence (whole entry)": "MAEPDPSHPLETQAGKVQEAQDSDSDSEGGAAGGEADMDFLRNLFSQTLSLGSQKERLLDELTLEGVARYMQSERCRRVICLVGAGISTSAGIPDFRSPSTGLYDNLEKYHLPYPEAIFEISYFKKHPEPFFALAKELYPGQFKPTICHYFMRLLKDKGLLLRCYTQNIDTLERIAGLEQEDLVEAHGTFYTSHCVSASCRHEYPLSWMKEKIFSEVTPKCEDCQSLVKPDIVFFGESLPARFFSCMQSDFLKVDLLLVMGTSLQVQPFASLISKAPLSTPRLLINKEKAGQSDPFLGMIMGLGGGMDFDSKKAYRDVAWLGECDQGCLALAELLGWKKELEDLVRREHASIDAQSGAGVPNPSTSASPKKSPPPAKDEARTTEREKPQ", "test": "Inhibition of human SIRT2 assessed as enzyme activity using Fluor-de-Lys as substrate at 1 mM by fluorometry", "design": "scale not given: the % may be the effect or the level left", "method_in_brief": "(§1)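 Commercial Fluor-de-Lys kit, substrate human p53 379–382 peptide (Arg-His-Lys-Lys(Ac)). Human Sirt1 or Sirt2 was incubated with substrate, NAD+ and compound at 1 mM, also tested at 100 µM. Fluorescence scales with Lys382 deacetylation. Activity is expressed relative to control, mean ± S.E.M. of 3–4 replicates.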"}, "[2]": {"biological_target": "T1, NAD-dependent protein deacetylase sirtuin-2 (Homo sapiens)", "test": "Inhibition of human SIRT2 assessed as enzyme activity using Fluor-de-Lys as substrate at 100 uM by fluorometry", "method_in_brief": "as §1"}, "[3]": {"tested_on": "SK-MEL-28", "test": "Effect on ATP level in human SK-MEL-28 cells maintained in medium containing GF and glucose at 100 uM after 24 hrs by luciferase-based assay", "format": "functional, cell-based", "method_in_brief": "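SK-MEL-28 cells in DMEM with 10% FBS, grown 24 h in 96-well plates in regular medium (growth factors, glucose), with or without compound at 100 µM. Antimycin served as positive control. Cellular ATP was released with a somatic cell releasing reagent and read by luciferase/luciferin bioluminescence. Mean ± S.E.M. of 10–14 replicates from 3 separate experiments.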"}, "[4]": {"tested_on": "SK-MEL-28", "test": "Increase in superoxide level in human SK-MEL-28 cells at 100 uM maintained in Locke's solution after 24 hrs by DHE-based fluorescence assay in absence of GF and glucose", "format": "functional, cell-based", "method_in_brief": "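SK-MEL-28 cells held 24 h in Locke's balanced saline without glucose or serum, with or without 100 µM compound; antimycin was the positive control. Cells were PBS-washed and labelled at 37 °C with DHE (10 µmol/L, 1% DMSO) in Locke's containing 5 mmol/L pyruvate for 40 min. They were then iced, trypsinized and read by FACS as MFI of 10,000 cells, autofluorescence-corrected; 3–4 separate experiments.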"}, "[5]": {"tested_on": "NCI-H322M", "test": "Growth of human NCI-H322M cells assessed as cell growth at 10 uM after 48 hrs by MTT assay"}, "[6]": {"tested_on": "PC-3", "test": "Growth inhibition of human PC3 cells assessed as cell growth at 10 uM after 48 hrs by MTT assay; values are per cent of control", "conditions": "PC-3, 48 h"}, "[7]": {"tested_on": "ACHN", "test": "Growth inhibition of human ACHN cells assessed as cell growth at 10 uM after 48 hrs by MTT assay; values are per cent of control"}, "[8]": {"tested_on": "MOLT-4", "test": "Growth inhibition of human MOLT4 cells assessed as cell growth at 10 uM after 48 hrs by MTT assay; values are per cent of control", "conditions": "MOLT-4, 48 h"}, "[9]": {"tested_on": "HOP-62", "test": "Growth inhibition of human HOP62 cells assessed as cell growth at 10 uM after 48 hrs by MTT assay; values are per cent of control", "conditions": "HOP-62, 48 h"}, "[10]": {"tested_on": "HT-29", "test": "Growth inhibition of human HT-29 cells assessed as cell growth at 10 uM after 48 hrs by MTT assay; values are per cent of control", "conditions": "HT-29, 48 h"}, "[11]": {"tested_on": "SW-620", "test": "Growth inhibition of human SW620 cells assessed as cell growth at 10 uM after 48 hrs by MTT assay; values are per cent of control", "conditions": "SW-620, 48 h"}, "[12]": {"tested_on": "RXF 393", "test": "Growth inhibition of human RXF393 cells assessed as cell growth at 10 uM after 48 hrs by MTT assay; values are per cent of control", "conditions": "RXF 393, 48 h"}, "[13]": {"test": "Growth inhibition of human Hs 578T cells assessed as cell growth at 10 uM after 48 hrs by MTT assay; values are per cent of control"}, "[14]": {"tested_on": "HCC 2998", "test": "Growth inhibition of human HCC2998 cells assessed as cell growth at 10 uM after 48 hrs by MTT assay; values are per cent of control", "conditions": "HCC 2998, 48 h"}, "[15]": {"tested_on": "NCI-H460", "test": "Growth inhibition of human NCI-H460 cells assessed as cell growth at 10 uM after 48 hrs by MTT assay; values are per cent of control", "conditions": "NCI-H460, 48 h"}, "[16]": {"tested_on": "MDA-MB-435", "test": "Growth inhibition of human MDA-MB-435 cells assessed as cell growth at 10 uM after 48 hrs by MTT assay; values are per cent of control", "conditions": "MDA-MB-435, 48 h"}, "[17]": {"tested_on": "MDA-MB-231", "test": "Growth inhibition of human MDA-MB-231 cells assessed as cell growth at 10 uM after 48 hrs by MTT assay; values are per cent of control", "conditions": "MDA-MB-231, 48 h"}, "[18]": {"test": "Growth inhibition of human NCI-ADR-RES cells assessed as cell growth at 10 uM after 48 hrs by MTT assay; values are per cent of control"}},
  "note": "Active and inactive are the calls of the source. The calls are words filed in the database; no cut-off is given here.",
  "data": [
    {"smiles": "c1cncc(-c2cnn[nH]2)c1", "values": [
      {"measurement": "Activity", "setting": "[1]", "result": 92, "unit": "%"},
      {"measurement": "inhibition", "setting": "[2]", "result": "inactive"},
      {"measurement": "Activity", "setting": "[3]", "result": "inactive"},
      {"measurement": "Activity", "setting": "[4]", "result": "Active"},
      {"measurement": "growth, % of control at 10 µM", "setting": "[5]", "result": 104, "unit": "%"},
      {"measurement": "growth, % of control at 10 µM", "setting": "[6]", "result": 88.5, "unit": "%"},
      {"measurement": "growth, % of control at 10 µM", "setting": "[7]", "result": 111, "unit": "%"},
      {"measurement": "growth, % of control at 10 µM", "setting": "[8]", "result": 101, "unit": "%"},
      {"measurement": "growth, % of control at 10 µM", "setting": "[9]", "result": 90.9, "unit": "%"},
      {"measurement": "growth, % of control at 10 µM", "setting": "[10]", "result": 39.9, "unit": "%"},
      {"measurement": "growth, % of control at 10 µM", "setting": "[11]", "result": 106, "unit": "%"},
      {"measurement": "growth, % of control at 10 µM", "setting": "[12]", "result": 98.6, "unit": "%"},
      {"measurement": "growth, % of control at 10 µM", "setting": "[13]", "result": 118, "unit": "%"},
      {"measurement": "growth, % of control at 10 µM", "setting": "[14]", "result": 77.3, "unit": "%"},
      {"measurement": "growth, % of control at 10 µM", "setting": "[15]", "result": 115, "unit": "%"},
      {"measurement": "growth, % of control at 10 µM", "setting": "[16]", "result": 56, "unit": "%"},
      {"measurement": "growth, % of control at 10 µM", "setting": "[17]", "result": 103, "unit": "%"},
      {"measurement": "growth, % of control at 10 µM", "setting": "[18]", "result": 71.3, "unit": "%"}
    ]}
  ]
}
